NALP1 inh: inhibitors of NALP1 inflammasome in yeast | S. cerevisiae NALP1/ASC/caspase-1 growth, X-gal OD620, 72 h | inhibition, % at 10 µM | 280,000 tested, 0.61% active; in the data active = inhibition mostly above about 24%, no sharp cut-off; inactive = mostly below about 32%
SUMO HTRF inh: inhibitors of human SUMOylation (UBC9) | AID 2006 | inhibition, % at 35 µM | P63279 | HTRF SUMOylation assay, SAE1/SAE2 + UBC9, in vitro | 290,000 tested, 0.36% active; in the data active = inhibition above about 50%, passing the limit was not always enough
Target sequence (P63279 whole entry, looked up): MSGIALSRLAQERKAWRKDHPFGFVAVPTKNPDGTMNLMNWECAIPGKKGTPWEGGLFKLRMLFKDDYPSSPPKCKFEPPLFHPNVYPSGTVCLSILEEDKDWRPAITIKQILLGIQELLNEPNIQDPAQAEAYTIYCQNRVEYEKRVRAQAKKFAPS
VIM-2 inh: inhibitors of Pseudomonas aeruginosa VIM-2 metallo-beta-lactamase; purified VIM-2, nitrocefin hydrolysis, epi-absorbance fluorescence; AID 1527; 290,000 tested, 0.89% active; inhibition, % at 5.6 µM;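 active = inhibition above the mean of all tested compounds plus 3 SD, cutoff set per screening run, cut at about 7.5% in these data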;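 note: red hydrolysis product quenches plate fluorescence so inhibitors raise well fluorescence; 0% = enzyme with DMSO and 100% = DMSO without enzyme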
SUMO Mot1 rescue: inhibitors of SUMOylation pathway: yeast Mot1-301 growth rescue; S. cerevisiae Mot1-301 growth rescue, ATP luminescence, 38.5C; percent above DMSO median, 100 means doubled; 320,000 tested, 1% active; growth rescue, % at 18.8 µM;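 active = every valid replicate shows activation above 250% relative to neutral control wells; inactive = the rest, any valid replicate at or below 250%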;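 note: OY570 slx delta 5 strain wells were the positive control but not used for scaling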
DNA FID counter: displaces DNA intercalator in HCV helicase counter-screen; DNA fluorescent intercalator displacement, fluorescence; inhibition, % at 7.9 µM; 290,000 tested, 0.17% active; AID 1845; in the data active = inhibition above about 37%;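 note: 0% = vehicle and 100% = reference compound; higher means more ethidium bromide displaced from hairpin DNA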
IMP-1 inh-1: blocks Pseudomonas aeruginosa IMP-1 metallo-beta-lactamase; purified IMP-1, nitrocefin hydrolysis, epi-absorbance fluorescence; inhibition, % at 5.6 µM; 290,000 tested, 0.45% active;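 active = inhibition above the mean plus 3 SD of all compounds in the same screening run, cut at about 4.5% in these data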;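 note: 0% = IMP-1 with DMSO and 100% = DMSO wells lacking enzyme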
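system = purified recombinant IMP-1 beta-lactamase | amount = 0.2 nM IMP-1, as dispensed | medium = HEPES buffer pH 7.1 with ZnSO4 and Brij 35 | times = 25 °C, 15 min preincubation, 25 min reaction | detection = plate fluorescence quenching by hydrolysis product, ex 480/em 530 nm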
IMP-1 inh-2: IMP-1 inhibition, counter-screen for VIM-2 inhibitors. 1,300 tested, under 10 active. inhibition, % at 5.6 µM. AID 1856. purified IMP-1, nitrocefin hydrolysis, epi-absorbance fluorescence. shares compounds with VIM-2 inh; call rule not given here;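 note: 0% = enzyme with vehicle and 100% = vehicle without enzyme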
VIM-2 FRET ctr: counter-screen for VIM-2 inhibitors: epi-absorbance artifacts via FRET. shares compounds with VIM-2 inh. purified VIM-2, CCF2 FRET substrate hydrolysis. inhibition, % at 5.6 µM. 1,300 tested, 23% active. AID 1857;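 active = inhibition above the mean of all tested compounds plus 3 SD, cut at about 19% in these data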;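 note: 0% = VIM-2 plus DMSO and 100% = no enzyme wells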
TEM-1 counter: selectivity counter-screen for VIM-2 inhibitors: E. coli TEM-1 inhibitors | 1,300 tested, 3% active | AID 1866 | inhibition, % at 5.6 µM | shares compounds with VIM-2 inh | Purified TEM-1, nitrocefin hydrolysis, epi-absorbance fluorescence;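 active = inhibition above that campaign's mean inhibition plus 3 SD, cut at about 0.46% in these data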;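 note: 0% = TEM-1 with DMSO and 100% = TEM-1 with 100 µM potassium clavulanate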
Target sequence (P62593 whole entry, looked up): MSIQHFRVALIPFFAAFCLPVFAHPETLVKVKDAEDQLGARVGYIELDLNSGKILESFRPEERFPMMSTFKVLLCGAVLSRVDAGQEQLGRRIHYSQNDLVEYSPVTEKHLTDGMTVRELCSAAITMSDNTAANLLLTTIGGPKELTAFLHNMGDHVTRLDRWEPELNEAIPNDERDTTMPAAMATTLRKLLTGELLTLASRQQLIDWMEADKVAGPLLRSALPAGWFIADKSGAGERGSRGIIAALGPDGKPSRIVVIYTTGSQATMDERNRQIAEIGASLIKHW
VIM-2 confirm 2: confirmation of P. aeruginosa VIM-2 metallo-beta-lactamase inhibitors; 1,300 tested, 96% active; inhibition, % at 5.6 µM; purified VIM-2, nitrocefin hydrolysis, epi-absorbance; shares compounds with VIM-2 inh;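 active = inhibition of the VIM-2 beta-lactamase enzyme above about 11% from the earlier first-round screen, limit read from the data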;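 note: 0% = VIM-2 with DMSO and 100% = buffer wells without enzyme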
Numbers without * were called inactive; nt = no result given. Compounds with a hit are over-represented: about 2.9% of the library has one in this group of screens.

SMILES	NALP1 inh	SUMO HTRF inh	VIM-2 inh	SUMO Mot1 rescue	DNA FID counter	IMP-1 inh-1	IMP-1 inh-2	VIM-2 FRET ctr	TEM-1 counter	VIM-2 confirm 2
COc1ccc(C2=Nn3c(nnc3-c3ccco3)SC2)cc1OC	18	18	23*	-3	-16	3	-3	-6	-7	31*
S=c1[nH]nc(-c2cccs2)n1C1CCCCC1	-12	5	42*	0	-11	0	-2	63*	-7	47*
Cc1ccc(-c2nnc3c4ccccc4c(C)nn23)cc1S(=O)(=O)N1CCN(CCO)CC1	-12	12	25*	-7	-4	-2	-2	14	-10	48*
COc1cc(/C=N/NC(=O)CCN2CCN(C(c3ccccc3)c3ccccc3)CC2)ccc1O	3	-17	-4	3	3	-3	nt	nt	nt	nt
CCCc1cc(N2CCN(C(=O)c3ccco3)CC2)n2c(nc3ccccc32)c1C#N	5	38	14*	13	-30	1	-3	-10	-5	28*
CC1CCN(CCCNC(=O)c2cc3c(=O)n(C)c4ccccc4c3n2C)CC1	22	-19	21*	-8	17	-3	-2	2	-7	31*
CCCN1CCN(C(=O)CCn2c(=O)c3cccn3c3cccnc32)CC1	4	9	13*	-7	0	0	-4	-3	-6	24*
O=C(Nc1oc2ccccc2c(=O)c1-c1ccc(Br)cc1)c1ccco1	4	nt	-2	-18	-18	-2	nt	nt	nt	nt
Cc1cc(NCCCCO)n2c(nc3ccccc32)c1C#N	14	13	19*	-15	-1	-2	-3	-10	-7	40*
COc1cc(/C=N/NC(=S)Nc2cccc(C(=O)O)c2)cc(OC)c1OC	7	11	0	15	-16	-3	nt	nt	nt	nt
Cc1cc(C)n2c(Br)c(CSc3nc4ccccc4s3)nc2n1	8	-5	23*	5	-22	-2	-3	69*	-6	47*
Cn1c(C(=O)NCCN2CCCCCC2)cc2c(=O)n(C)c3ccccc3c21	13	13	19*	24	8	-1	0	7	-7	29*
Cc1ccccc1-n1c(-c2ccco2)n[nH]c1=S	25	5	14*	-7	-4	-2	-2	45*	-3	31*
O=c1[nH]c(=O)n(Cc2ccccc2)c2nc(-c3ccco3)cc(C(F)(F)F)c12	0	23	-3	227	-3	-1	nt	nt	nt	nt
O=C(O)c1cccc(Nc2ncnc3sccc23)c1	21	4	0	-17	-2	-1	nt	nt	nt	nt
COc1ccc(C(=O)Nc2ccc(N3CCN(C)CC3)cc2)cc1OC	27	19	24*	3	5	-5	-3	3	-6	39*
O=C(COc1ccc2c(c1)oc(=O)c1ccccc12)NCCCN1CCOCC1	23	24	20*	-11	14	-2	-3	3	-8	33*
NC(=O)c1cnn2c(-c3ccc(Cl)cc3Cl)ccnc12	14	32	-1	-27	-5	-1	nt	nt	nt	nt
COc1ccc(C(=O)Nc2ccccc2N2CCCCC2)cc1[N+](=O)[O-]	-20	-11	1	-12	2	1	nt	nt	nt	nt
S=c1[nH]nc(-c2cccs2)n1Cc1ccccc1	6	18	43*	3	-3	-2	-2	67*	-9	51*
O=C(COC(=O)/C=C/c1ccco1)NCc1ccc2c(c1)OCO2	-9	8	-1	39	-6	0	nt	nt	nt	nt
Cc1noc(C)c1S(=O)(=O)N(C)C[C@H]1Oc2c(NC(=O)Nc3ccc(C(F)(F)F)cc3)cccc2C(=O)N([C@H](C)CO)C[C@@H]1C	nt	nt	nt	21	nt	nt	nt	nt	nt	nt

Bioassay records deposited in PubChem BioAssay by several laboratories.
